The results in this text go back to ChEMBL document CHEMBL3739303, “Targeting the Src Homology 2 (SH2) Domain of Signal Transducer and Activator of Transcription 6 (STAT6) with Cell-Permeable, Phosphatase-Stable Phosphopeptide Mimics Potently Inhibits Tyr641 Phosphorylation and Transcriptional Activity” (J Med Chem, 2015).

For one data set, the species on record is Mus musculus. Briefly: Inhibition of IL2-induced STAT5 phosphorylation at Y694 in CD4+ T lymphocytes isolated from C57BL/6J mouse at 0.5 to 5 uM preincubated for 2 hrs followed by activation with plate-bound anti-CD3/anti-CD28 and IL2 for 15 mins by Western blot analysis. Type of data set: cell-based. The method in brief:
(§1)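 CD4+ T cells from C57BL/6J mice, sorted by AutoMACS; activated 15 min with plate-bound anti-CD3 and/or anti-CD28 with IL-2, IL-6 or IL-4; lysed with protease inhibitors plus 10 mM NaF and 1 mM Na3VO4; Bradford-normalised immunoblots for pSTAT1 (Tyr701), pSTAT5 (Tyr694), pSTAT6 (Tyr641) and total STATs.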
Background: A western blot detects proteins with antibodies after separation by electrophoresis.

In data set [1] the target is T1, Signal transducer and activator of transcription 6 (Homo sapiens) (UniProt P42226).
T1 sequence (whole entry): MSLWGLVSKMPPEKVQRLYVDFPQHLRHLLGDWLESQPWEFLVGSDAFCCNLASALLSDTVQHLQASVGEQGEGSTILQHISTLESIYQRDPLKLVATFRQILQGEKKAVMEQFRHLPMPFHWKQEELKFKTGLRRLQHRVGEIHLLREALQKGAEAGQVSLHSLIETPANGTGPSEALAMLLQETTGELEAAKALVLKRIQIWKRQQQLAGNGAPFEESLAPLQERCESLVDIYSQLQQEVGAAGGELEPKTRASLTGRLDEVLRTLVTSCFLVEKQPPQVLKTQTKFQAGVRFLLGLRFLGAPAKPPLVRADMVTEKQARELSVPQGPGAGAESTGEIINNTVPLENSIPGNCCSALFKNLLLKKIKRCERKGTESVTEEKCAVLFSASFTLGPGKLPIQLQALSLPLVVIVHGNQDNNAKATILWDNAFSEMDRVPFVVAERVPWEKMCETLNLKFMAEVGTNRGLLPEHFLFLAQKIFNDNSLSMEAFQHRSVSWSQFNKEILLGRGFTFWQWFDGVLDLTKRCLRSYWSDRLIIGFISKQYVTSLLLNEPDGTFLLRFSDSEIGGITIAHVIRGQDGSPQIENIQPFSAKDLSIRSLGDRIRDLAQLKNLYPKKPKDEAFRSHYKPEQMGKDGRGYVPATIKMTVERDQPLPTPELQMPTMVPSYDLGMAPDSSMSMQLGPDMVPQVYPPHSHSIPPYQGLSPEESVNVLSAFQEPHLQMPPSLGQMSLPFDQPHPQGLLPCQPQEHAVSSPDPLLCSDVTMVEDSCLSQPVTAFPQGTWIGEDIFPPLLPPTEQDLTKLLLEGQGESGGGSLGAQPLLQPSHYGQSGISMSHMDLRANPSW
Nature of the data set: Inhibition of IL4-induced STAT6 phosphorylation at tyrosine 641 in human Beas-2B cells at 50 to 100 nM incubated for 2 hrs followed by stimulation with IL4 for 1 hr by Western blot assay. Type of data set: cell-based. The method in brief:
(§2)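 Beas-2B seeded at 3.0 × 10^5 cells/well the day before; prodrugs from DMSO stocks added to final concentrations for 2 h, then IL-4 (2 ng/mL) for 1 h. PBS-washed cells lysed with PMSF, protein by modified Lowry; blots blocked in 3% BSA/TBST, probed for pSTAT6 (Tyr641), stripped and reprobed for total STAT6; ECL on X-ray film.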

Data set [2] has as its target Signal transducer and activator of transcription 3 (Mus musculus) (UniProt P42227). Briefly: Inhibition of IL6-induced STAT3 phosphorylation at S727 in CD4+ T lymphocytes isolated from C57BL/6J mouse preincubated for 2 hrs followed by activation with plate-bound anti-CD3/anti-CD28 for 15 mins by Western blot analysis.
Data set [3] is described as follows: Cytotoxicity against human BEAS2B cells assessed as cell viability at <=1 uM after 72 hrs by MTS assay. Particulars: beas-2b. Type of data set: cell-based. Put shortly: (§3)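 Beas-2B seeded at 2000 cells/well; 10 mM DMSO stocks serially diluted in DMSO and equal amounts added to cultures; 72 h at 37 °C; medium replaced by 1:5 MTS/PBS, 1 h further incubation; viable cells read as optical density at 490 nm.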

Data set [4] has as its target T2, Signal transducer and transcription activator 6 (Mus musculus) (UniProt P52633).
T2 sequence (whole entry): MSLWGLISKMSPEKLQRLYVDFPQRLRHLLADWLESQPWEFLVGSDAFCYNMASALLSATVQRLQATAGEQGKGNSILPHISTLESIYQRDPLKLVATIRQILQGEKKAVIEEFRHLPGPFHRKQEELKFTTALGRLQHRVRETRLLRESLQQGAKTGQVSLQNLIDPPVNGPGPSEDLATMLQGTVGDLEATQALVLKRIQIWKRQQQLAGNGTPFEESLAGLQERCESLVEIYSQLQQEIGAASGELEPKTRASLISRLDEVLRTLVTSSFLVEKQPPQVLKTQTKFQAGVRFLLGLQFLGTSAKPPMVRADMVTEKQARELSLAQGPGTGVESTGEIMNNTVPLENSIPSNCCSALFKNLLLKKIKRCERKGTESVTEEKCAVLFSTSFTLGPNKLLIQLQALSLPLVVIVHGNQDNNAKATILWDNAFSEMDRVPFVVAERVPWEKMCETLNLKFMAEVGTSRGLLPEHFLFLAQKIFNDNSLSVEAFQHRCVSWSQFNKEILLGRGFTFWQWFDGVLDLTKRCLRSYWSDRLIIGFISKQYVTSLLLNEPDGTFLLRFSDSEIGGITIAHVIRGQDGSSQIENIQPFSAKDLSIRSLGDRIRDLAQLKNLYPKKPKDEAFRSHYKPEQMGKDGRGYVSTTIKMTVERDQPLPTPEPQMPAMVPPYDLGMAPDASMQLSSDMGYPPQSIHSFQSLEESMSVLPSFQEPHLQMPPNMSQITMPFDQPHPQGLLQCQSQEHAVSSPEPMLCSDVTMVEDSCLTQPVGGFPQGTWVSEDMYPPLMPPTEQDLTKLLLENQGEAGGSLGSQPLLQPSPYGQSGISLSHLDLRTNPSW
Nature of the data set: Inhibition of IL4-induced STAT6 phosphorylation at Y641 in CD4+ T lymphocytes isolated from C57BL/6J mouse preincubated for 2 hrs followed by activation with plate-bound anti-CD3/anti-CD28 and IL4 for 15 mins by Western blot analysis. Type of data set: cell-based. The method in brief: as §1

For data set [5], the target named is T3, Signal transducer and activator of transcription 1 (Mus musculus) (UniProt P42225).
T3 sequence (whole entry): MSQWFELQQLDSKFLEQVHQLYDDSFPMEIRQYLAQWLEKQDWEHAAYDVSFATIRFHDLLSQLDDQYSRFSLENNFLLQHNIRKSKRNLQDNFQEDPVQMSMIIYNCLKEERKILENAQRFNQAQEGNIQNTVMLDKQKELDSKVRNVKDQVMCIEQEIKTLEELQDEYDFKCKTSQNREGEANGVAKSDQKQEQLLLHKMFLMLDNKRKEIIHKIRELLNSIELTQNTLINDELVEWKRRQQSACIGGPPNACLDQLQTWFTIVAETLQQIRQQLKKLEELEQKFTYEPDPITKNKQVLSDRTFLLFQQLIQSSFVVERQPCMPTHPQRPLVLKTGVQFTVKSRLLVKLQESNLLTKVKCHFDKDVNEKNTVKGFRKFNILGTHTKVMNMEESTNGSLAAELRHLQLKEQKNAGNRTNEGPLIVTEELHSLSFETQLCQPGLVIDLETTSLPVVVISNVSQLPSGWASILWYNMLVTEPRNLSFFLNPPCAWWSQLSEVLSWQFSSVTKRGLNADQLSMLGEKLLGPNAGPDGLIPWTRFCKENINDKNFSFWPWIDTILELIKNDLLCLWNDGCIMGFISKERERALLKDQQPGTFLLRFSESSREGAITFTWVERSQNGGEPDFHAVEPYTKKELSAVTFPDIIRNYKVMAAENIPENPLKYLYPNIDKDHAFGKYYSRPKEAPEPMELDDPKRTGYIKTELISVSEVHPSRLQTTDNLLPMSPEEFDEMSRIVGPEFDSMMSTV
Nature of the data set: Inhibition of IL6-induced STAT1 phosphorylation at Y701 in CD4+ T lymphocytes isolated from C57BL/6J mouse preincubated for 2 hrs followed by activation with plate-bound anti-CD3/anti-CD28 and IL6 for 15 mins by Western blot analysis. Type of data set: cell-based. Put shortly: as §1

Data set [6] concerns the target RAC-alpha serine/threonine-protein kinase (Homo sapiens) (UniProt P31749). Nature of the data set: Inhibition of EGF-induced AKT phosphorylation at S473 in human MDA-MB-468 cells at 5 uM incubated for 2 hrs followed by stimulation with EGF for 1 hr by Western blot assay. Type of data set: cell-based.
Data set [7] concerns the target T1, Signal transducer and activator of transcription 6 (Homo sapiens). Nature of the data set: Inhibition of IL4-induced STAT6 phosphorylation in human MDA-MB-468 cells at 0.1 to 5 uM incubated for 2 hrs followed by stimulation with IL4 for 1 hr by Western blot assay. It counts as cell-based. The method in brief:
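MDA-MB-468 breast cancer cells serum-starved, treated with prodrugs, then IL-4 stimulated; pSTAT6 read by Western blot.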

Data set [8] is described as follows: Cytotoxicity against human BEAS2B cells assessed as cell viability after 72 hrs by MTS assay. It counts as cell-based. Particulars: beas-2b. Put shortly:
as §3

In data set [9] the target is RAC-alpha serine/threonine-protein kinase (Homo sapiens) (UniProt P31749). Briefly: Inhibition of EGF-induced AKT phosphorylation at S473 in human MDA-MB-468 cells at 100 nM incubated for 2 hrs followed by stimulation with EGF for 1 hr by Western blot assay. It counts as cell-based.
Chain of RAC-alpha serine/threonine-protein kinase (Homo sapiens) (P31749 whole entry): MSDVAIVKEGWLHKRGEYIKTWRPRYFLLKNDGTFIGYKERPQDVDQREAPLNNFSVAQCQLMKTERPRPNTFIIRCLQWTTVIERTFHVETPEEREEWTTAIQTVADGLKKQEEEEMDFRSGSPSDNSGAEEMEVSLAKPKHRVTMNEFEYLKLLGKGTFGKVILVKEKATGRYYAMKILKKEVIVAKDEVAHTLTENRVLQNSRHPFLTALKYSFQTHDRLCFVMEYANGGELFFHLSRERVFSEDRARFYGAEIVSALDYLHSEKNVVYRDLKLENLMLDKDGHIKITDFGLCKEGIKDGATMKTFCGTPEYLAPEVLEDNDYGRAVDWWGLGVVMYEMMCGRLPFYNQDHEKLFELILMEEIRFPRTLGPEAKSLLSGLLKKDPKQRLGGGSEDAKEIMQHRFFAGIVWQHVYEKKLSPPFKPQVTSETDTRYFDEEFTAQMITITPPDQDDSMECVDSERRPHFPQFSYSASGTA
Data set [10] concerns the target T1, Signal transducer and activator of transcription 6 (Homo sapiens). Nature of the data set: Inhibition of IL4-induced STAT6 phosphorylation at tyrosine 641 in human Beas-2B cells at 0.05 to 5 uM incubated for 2 hrs followed by stimulation with IL4 for 1 hr by Western blot assay. It counts as cell-based. Put shortly: as §2
Data set [11] shares this target. Nature of the data set: Inhibition of IL-13-stimulated STAT6 SH2 domain phosphorylation in human Beas-2B cells assessed as inhibition of CCL26 mRNA expression preincubated for 2 hrs followed by stimulation with IL-13 for 24 hrs by RT-PCR analysis.
For data set [12] the target is unchanged. Nature of the data set: Inhibition of IL-13-stimulated STAT6 SH2 domain phosphorylation in human Beas-2B cells assessed as inhibition of CCL26 mRNA expression at 100 nM preincubated for 2 hrs followed by stimulation with IL-13 for 24 hrs by RT-PCR analysis relative to control.
The target is the same in data set [13]. Nature of the data set: Inhibition of IL4-stimulated STAT6 phosphorylation at tyrosine 641 in human Beas-2B cells at 0.025 to 5 uM incubated for 2 hrs followed by stimulation with IL4 for 1 hr by Western blot assay. It counts as cell-based. Put shortly: as §2
For data set [14] the target is unchanged. Briefly: Inhibition of IL4-induced STAT6 phosphorylation at tyrosine 641 in human Beas-2B cells at 100 to 500 nM incubated for 2 hrs followed by stimulation with IL4 for 1 hr by Western blot assay. Type of data set: cell-based. The method in brief: as §2

Calls of active or inactive are those of the source. The rule behind the calls is not given here.

For orientation: inhibition means how much of the control response was suppressed.

Chain of Signal transducer and activator of transcription 3 (Mus musculus) (P42227 whole entry): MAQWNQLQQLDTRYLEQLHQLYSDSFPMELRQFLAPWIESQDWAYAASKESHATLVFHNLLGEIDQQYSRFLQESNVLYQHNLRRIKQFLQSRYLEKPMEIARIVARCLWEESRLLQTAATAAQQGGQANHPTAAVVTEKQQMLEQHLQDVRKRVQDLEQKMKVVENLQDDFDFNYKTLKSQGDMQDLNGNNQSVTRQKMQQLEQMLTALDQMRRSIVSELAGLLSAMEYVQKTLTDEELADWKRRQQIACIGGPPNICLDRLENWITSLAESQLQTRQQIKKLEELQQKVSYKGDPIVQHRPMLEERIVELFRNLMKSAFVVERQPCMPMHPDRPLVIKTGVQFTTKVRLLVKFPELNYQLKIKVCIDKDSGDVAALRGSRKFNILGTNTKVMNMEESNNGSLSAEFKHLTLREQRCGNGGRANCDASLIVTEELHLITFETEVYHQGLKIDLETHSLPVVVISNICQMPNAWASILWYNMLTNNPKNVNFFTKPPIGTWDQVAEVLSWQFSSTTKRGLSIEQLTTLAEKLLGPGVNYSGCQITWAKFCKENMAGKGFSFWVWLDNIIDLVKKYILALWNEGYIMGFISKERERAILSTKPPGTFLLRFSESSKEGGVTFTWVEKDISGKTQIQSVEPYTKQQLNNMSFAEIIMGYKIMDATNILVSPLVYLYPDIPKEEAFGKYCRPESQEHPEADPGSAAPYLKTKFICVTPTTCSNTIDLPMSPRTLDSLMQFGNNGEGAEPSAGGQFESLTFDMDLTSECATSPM

Take `CN(C(=O)[C@@H]1CCCN1C(=O)[C@@H](NC(=O)/C=C/c1ccc(C(F)(F)P(=O)(OCOC(=O)C(C)(C)C)OCOC(=O)C(C)(C)C)cc1)C(C)(C)C)c1ccccc1`: the inhibition entry (in the data set filed under Mus musculus; in data set [1]; in data set [4]; in data set [6]; in data set [7]) was “Active” each time. In addition, the inhibition result in data set [2] and in data set [5] was “inactive” in each case. Also, the Activity entry in [3] and in data set [8] was “Non-toxic” in each case.

`CC(C)(C)C(=O)OCOP(=O)(OCOC(=O)C(C)(C)C)C(F)(F)c1ccc(/C=C/C(=O)N[C@H](C(=O)N2CCC[C@H]2C(=O)Nc2ccccc2)C(C)(C)C)cc1`: the inhibition result (in the data set filed under Mus musculus; in data set [2]; in [5]) was “inactive” throughout. Also, the inhibition result in [4], in data set [9] and in data set [10] was “Active” each time. Also, the Activity result in [8] is “Toxic”.

Turning to `CC(C)(C)C(=O)OCOP(=O)(OCOC(=O)C(C)(C)C)C(F)(F)c1ccc(/C=C/C(=O)N[C@H](C(=O)N2CCC[C@H]2C(=O)N(c2ccccc2)c2ccc(I)cc2)C(C)(C)C)cc1`, the inhibition entry in [2], in [4] and in [5] was “inactive” in each case. Moreover, the inhibition entry in [11] is “Dose-dependent effect”; in data set [12], > 50%.

Turning to `C/C(=C\C(=O)N[C@H](C(=O)N1CCC[C@H]1C(=O)N(C)C1CCCCC1)C(C)(C)C)c1ccc(C(F)(F)P(=O)(OCOC(=O)C(C)(C)C)OCOC(=O)C(C)(C)C)cc1`, the inhibition result (in the data set listed under Mus musculus; in data set [13]; in data set [4]) was “Active” throughout. The inhibition entry in data set [2] and in data set [5] was “inactive” in each case. Further, the Activity entry in [8] is given as “Non-toxic”.

Regarding `CC(C)(C)C(=O)OCOP(=O)(OCOC(=O)C(C)(C)C)C(F)(F)c1ccc(/C=C/C(=O)N[C@H](C(=O)N2CCC[C@H]2C(=O)N(c2ccccc2)c2ccccc2)C(C)(C)C)cc1`, the inhibition result (in the data set listed under Mus musculus; in [14]; in data set [4]; in data set [7]) was “Active” throughout. Moreover, the inhibition entry in data set [2] and in data set [5] was “inactive” throughout. In addition, the Activity entry in data set [3] is “Non-toxic”.
